# ChEMBL document CHEMBL2169768, “Synthesis and preliminary biological profile of new NO-donor tolbutamide analogues” (Bioorg Med Chem Lett, 2012)
# Active and inactive are the calls of the source. The calls are words filed in the database; no cut-off is given here.
# Assays:
# [1] = system: INS-1E; assay: (§1) Induction of glucose-stimulated insulin release from rat INS-1E cells at 200 uM after 1 hr by coated charcoal immunoassay in presence of 2 mM glucose; assay type: functional
# Summary of the method: (§2)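 INS-1E cells at passages 54–65 were kept in RPMI 1640 with 10% heat-inactivated FCS, pyruvate, 2-mercaptoethanol, glutamine and HEPES, and were seeded at 4 x 10^4 cells/cm2. After 48 h they were preincubated 1 h at 37 °C in KRBH with 0.5% BSA and 1 or 2 mM glucose. They were then exposed 1 h at 37 °C to glucose ± compound (100 or 200 µM). Secreted insulin was measured by RIA against a rat insulin standard. Data are mean ± SEM.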
# [2] = system: Aorta; assay: Vasodilatory activity in Wistar rat thoracic aorta assessed as relaxation of L-phenylephrine-induced contraction after 120 mins; assay type: functional, tissue-based; settings: for EC50: 2 h
# [3] = system: Aorta; assay: Vasodilatory activity in Wistar rat thoracic aorta assessed as relaxation of L-phenylephrine-induced contraction after 120 mins in presence of 1 uM sGC inhibitor ODQ; assay type: functional, tissue-based; settings: for EC50: 2 h
# [4] = Induction of nitrite production in rat INS-1E cells assessed per well at 200 uM after 2 hrs by Griess method in presence of 2 mM glucose; assay type: functional
# [5] = Antiaggregatory activity in human platelet-rich plasma assessed as inhibition of collagen-induced aggregation at 300 uM pretreated 10 mins before addition of stimulus measured after 10 mins; assay type: functional
# Summary of the method: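 Collagen-triggered aggregation in human platelet-rich plasma, by a method described in earlier work. Inhibition is taken relative to control samples. IC50 is obtained by nonlinear regression where it can be calculated. Otherwise percent inhibition is reported at the top concentration tried, 300 µM.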
# [6] = as §1; assay type: functional; summary of the method: as §2
# [7] = Induction of glucose-stimulated insulin release from rat INS-1E cells at 200 uM after 1 hr by coated charcoal immunoassay in presence of 2 mM glucose relative to control; assay type: functional; summary of the method: as §2
# [8] = Induction of glucose-stimulated insulin release from rat INS-1E cells at 100 uM after 1 hr by coated charcoal immunoassay in presence of 2 mM glucose relative to control; assay type: functional; summary of the method: as §2
# [9] = system: INS-1E; assay: Induction of glucose-stimulated insulin release from rat INS-1E cells at 200 uM after 1 hr by coated charcoal immunoassay in presence of up to 4 mM glucose; assay type: functional, cell-based; summary of the method: as §2
# [10] = Induction of glucose-stimulated insulin release from rat INS-1E cells at 200 uM after 1 hr by coated charcoal immunoassay in presence of 5.6 mM glucose; assay type: functional; summary of the method: as §2
# [11] = Induction of glucose-stimulated insulin release from rat INS-1E cells at 200 uM after 1 hr by coated charcoal immunoassay in presence of 11 mM glucose; assay type: functional; summary of the method: as §2
# [12] = Induction of NO release in phosphate buffered saline of pH 7.4 after 1 hr by Griess assay in presence of 5 mM L-cysteine; assay type: physicochemical; settings: buffer, pH 7.4, 1 h
# [13] = system: liver (rat); assay: Induction of nitric oxide release from Wistar rat liver homogenate at 200 uM after 45 mins by Griess method
# [14] = Induction of NO release in phosphate buffered saline of pH 7.4 after 1 hr by Griess assay in presence of 0.5 mM L-cysteine; assay type: physicochemical; settings: buffer, pH 7.4, 1 h
# [15] = Antiaggregatory activity in human platelet-rich plasma assessed as inhibition of collagen-induced aggregation pretreated 10 mins before addition of stimulus measured after 10 mins in presence of 50 uM ODQ; assay type: functional
EC50 [2] [nM],EC50 [3] [nM],Activity [12] [%],Compound,Activity [1],Activity [2],Activity [4] [nmol],inhibition at 300 µM [5] [%],Activity [6] [%],Activity [7] [%],Activity [8] [%],Activity [9],Activity [10] [%],further results
–,–,–,[O-][n+]1onc(COc2ccccc2)c1-c1ccccc1,inactive,–,–,–,–,–,–,–,–,–
–,–,–,CCCCNC(=O)NS(=O)(=O)c1ccc(C)cc1 [TOLBUTAMIDE],–,Dose-dependent effect,3.2,6.4,2.76,2.97,2.22,Active,4.98,Activity [3]: inactive; Activity [11]: 5.45%
740,57000,9.1,CCCCNC(=O)NS(=O)(=O)c1ccc(OCc2no[n+]([O-])c2C(N)=O)cc1,–,Dose-dependent effect,3.47,5.2,2.12,1.94,1.46,–,4.19,Activity [11]: 4.92%
–,–,–,O=S(=O)(c1ccccc1)c1c(Oc2ccccc2)no[n+]1[O-],inactive,–,–,–,–,–,–,–,–,–
1600,> 100000,< 1,CCCCNC(=O)NS(=O)(=O)c1ccc(OCCCO[N+](=O)[O-])cc1,–,Dose-dependent effect,3.88,1.1,2.18,2.38,1.86,–,4.62,Activity [11]: 5.79%; Activity [13]: Active
–,–,–,N#Cc1c(COc2ccccc2)no[n+]1[O-],inactive,–,–,–,–,–,–,–,–,–
2.4,220,–,CCCCNC(=O)NS(=O)(=O)c1ccc(Oc2no[n+]([O-])c2S(=O)(=O)c2ccccc2)cc1,–,Dose-dependent effect,22.68,–,–,4.33,3.06,Active,–,Activity [14]: 32.1%; IC50 [15]: 34000 nM
–,900,–,CCCCNC(=O)NS(=O)(=O)c1ccc(OCc2no[n+]([O-])c2C#N)cc1,–,Dose-dependent effect,10.33,–,–,–,–,Active,–,Activity [14]: 27.7%; IC50 [15]: 209000 nM
900,61000,4.3,CCCCNC(=O)NS(=O)(=O)c1ccc(OCC(CO[N+](=O)[O-])O[N+](=O)[O-])cc1 (stereo not drawn),–,Dose-dependent effect,5.65,5.6,2.6,–,–,Active,4.85,Activity [13]: Active
–,–,–,NC(=O)c1c(COc2ccccc2)no[n+]1[O-],inactive,–,–,–,–,–,–,–,–,–
2400,> 100000,< 1,CCCCNC(=O)NS(=O)(=O)c1ccc(OCc2no[n+]([O-])c2-c2ccccc2)cc1,–,Dose-dependent effect,7.03,13,–,2.41,1.83,Active,–,–
–,–,–,O=[N+]([O-])OCCCOc1ccccc1,inactive,–,–,–,–,–,–,–,–,–
–,–,–,O=[N+]([O-])OCC(COc1ccccc1)O[N+](=O)[O-] (stereo not drawn),inactive,–,–,–,–,–,–,–,–,–
